What was measured:
Acetylcholinesterase [1] = target: T1, Acetylcholinesterase (Electrophorus electricus, UniProt O42275); assay: Reversible mixed-type inhibition of electric eel acetylcholinesterase using acetylcholine bromide as substrate assessed as free enzyme-inhibitor complex by Lineweaver-Burk plot analysis
Acetylcholinesterase [2] = target: T1, Acetylcholinesterase; assay: Reversible mixed-type inhibition of electric eel acetylcholinesterase using acetylcholine bromide as substrate by Lineweaver-Burk plot analysis
Butyrylcholinesterase [3] = target: T2, Butyrylcholinesterase (Equus caballus, UniProt Q9N1N9); assay: Reversible mixed-type inhibition of horse serum butyrylcholinesterase using acetylcholine bromide as substrate assessed as free enzyme-inhibitor complex by Lineweaver-Burk plot analysis
T2 sequence (Q9N1N9 whole entry): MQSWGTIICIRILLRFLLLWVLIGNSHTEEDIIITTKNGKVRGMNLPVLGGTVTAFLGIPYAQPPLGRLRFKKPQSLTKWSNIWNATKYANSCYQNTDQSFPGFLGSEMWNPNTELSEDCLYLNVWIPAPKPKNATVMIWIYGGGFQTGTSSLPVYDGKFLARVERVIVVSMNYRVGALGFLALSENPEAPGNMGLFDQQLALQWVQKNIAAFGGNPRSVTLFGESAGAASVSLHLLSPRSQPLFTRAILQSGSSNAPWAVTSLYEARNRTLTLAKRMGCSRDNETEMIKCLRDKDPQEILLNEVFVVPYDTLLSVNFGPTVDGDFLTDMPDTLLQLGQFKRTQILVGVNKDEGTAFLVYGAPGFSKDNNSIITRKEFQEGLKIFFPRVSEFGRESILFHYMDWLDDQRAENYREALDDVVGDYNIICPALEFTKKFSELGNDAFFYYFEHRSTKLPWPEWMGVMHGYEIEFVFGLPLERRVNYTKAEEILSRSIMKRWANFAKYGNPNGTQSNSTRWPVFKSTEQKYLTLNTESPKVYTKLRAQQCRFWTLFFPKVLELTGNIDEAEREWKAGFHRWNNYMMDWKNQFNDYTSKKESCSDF

Butyrylcholinesterase [4] = target: T2, Butyrylcholinesterase; assay: Reversible mixed-type inhibition of horse serum butyrylcholinesterase using acetylcholine bromide as substrate by Lineweaver-Burk plot analysis
Acetylcholinesterase [5] = target: T1, Acetylcholinesterase; assay: Mixed-type inhibition of electric eel acetylcholinesterase using acetylcholine bromide as substrate assessed as free enzyme-inhibitor complex by Lineweaver-Burk plot analysis
Acetylcholinesterase [6] = target: T1, Acetylcholinesterase; assay: Mixed-type inhibition of electric eel acetylcholinesterase using acetylcholine bromide as substrate by Lineweaver-Burk plot analysis
Butyrylcholinesterase [7] = target: T2, Butyrylcholinesterase; assay: Mixed-type inhibition of horse serum butyrylcholinesterase using acetylcholine bromide as substrate assessed as free enzyme-inhibitor complex by Lineweaver-Burk plot analysis
Butyrylcholinesterase [8] = target: T2, Butyrylcholinesterase; assay: Mixed-type inhibition of horse serum butyrylcholinesterase using acetylcholine bromide as substrate by Lineweaver-Burk plot analysis
Acetylcholinesterase [9] = target: T1, Acetylcholinesterase; assay: Reversible competitive inhibition of electric eel acetylcholinesterase using acetylcholine bromide as substrate assessed as free enzyme-inhibitor complex by Lineweaver-Burk plot analysis
Butyrylcholinesterase [10] = target: T2, Butyrylcholinesterase; assay: Reversible competitive inhibition of horse serum butyrylcholinesterase using acetylcholine bromide as substrate assessed as free enzyme-inhibitor complex by Lineweaver-Burk plot analysis
Acetylcholinesterase [11] = target: T1, Acetylcholinesterase; assay: Mixed-type inhibition of electric eel acetylcholinesterase using acetylcholine bromide as substrate assessed as […] by Lineweaver-Burk plot analysis
In short: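 Electric eel electric-organ acetylcholinesterase (0.1 unit per 10 mL reaction) added to five inhibitor concentrations each mixed with acetylcholine bromide, e.g. 0.1, 0.15, 0.25, 0.4, 0.8 mM final. Initial hydrolysis rates over 4 min at 25 °C by pH-stat titration. Lineweaver-Burk analysis; Km from inhibitor-free runs.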

T1 sequence (O42275 whole entry): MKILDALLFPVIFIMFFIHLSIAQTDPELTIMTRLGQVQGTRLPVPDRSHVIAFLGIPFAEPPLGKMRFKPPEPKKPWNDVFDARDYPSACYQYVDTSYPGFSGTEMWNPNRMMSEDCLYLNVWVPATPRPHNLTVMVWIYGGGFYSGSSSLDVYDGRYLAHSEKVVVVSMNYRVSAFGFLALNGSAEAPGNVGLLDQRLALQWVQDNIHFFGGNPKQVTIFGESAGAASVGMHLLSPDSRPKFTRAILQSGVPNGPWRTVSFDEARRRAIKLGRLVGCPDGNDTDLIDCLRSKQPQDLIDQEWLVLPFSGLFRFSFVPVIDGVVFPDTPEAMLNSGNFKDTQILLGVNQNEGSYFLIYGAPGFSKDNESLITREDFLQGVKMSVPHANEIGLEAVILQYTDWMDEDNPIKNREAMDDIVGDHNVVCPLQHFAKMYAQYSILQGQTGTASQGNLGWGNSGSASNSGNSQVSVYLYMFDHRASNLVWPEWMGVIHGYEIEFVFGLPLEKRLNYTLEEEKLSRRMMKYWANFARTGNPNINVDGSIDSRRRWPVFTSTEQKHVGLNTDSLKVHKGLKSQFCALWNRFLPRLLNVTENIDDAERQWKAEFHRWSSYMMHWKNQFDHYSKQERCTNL

Row | SMILES | Ki (Acetylcholinesterase [1]) [µM] | Ki (Acetylcholinesterase [2]) [µM] | Ki (Butyrylcholinesterase [3]) [nM] | Ki (Butyrylcholinesterase [4]) [µM] | further results
1 | c1ccc2c(c1)ccc1c2ccc[n+]1CCCCCC[n+]1cccc2c3ccccc3ccc21 | 0.01 | 0.072 | 360 | 1.5 | –
2 | C[N+](C)(CCCCCC[N+](C)(C)Cc1ccc(-c2ccccc2)cc1)Cc1ccc(-c2ccccc2)cc1 | – | – | – | – | Ki (Acetylcholinesterase [5]): 39 µM; Ki (Acetylcholinesterase [6]): 120 µM; Ki (Butyrylcholinesterase [7]): 1.5 µM; Ki (Butyrylcholinesterase [8]): 7.9 µM
3 | CCCCCC[n+]1cc2ccccc2c2ccccc21 | 0.53 | 1.8 | 120 | 0.9 | –
4 | C[n+]1cccc2ccc3ccccc3c21 | 18 | 140 | 32000 | 230 | –
5 | OCC[n+]1cc2ccccc2c2ccccc21 | 31 | 45 | 37000 | 98.4 | –
6 | c1ccc(CC[n+]2cc3ccccc3c3ccccc32)cc1 | 0.28 | 0.78 | 54 | 0.31 | –
7 | c1ccc(C[n+]2cccc3c4ccccc4ccc32)cc1 | 9.3 | 37.4 | 860 | 5.6 | –
8 | O=C(O)C[n+]1cc2ccccc2c2ccccc21 | 12 | 72.4 | 41000 | 86 | –
9 | C[n+]1c2ccccc2cc2ccccc21 | 0.5 | 2.8 | 240 | 1.7 | –
10 | CC(=O)OCC[n+]1c2ccccc2cc2ccccc21 | – | – | – | – | Ki (Acetylcholinesterase [9]): 21 nM; Ki (Butyrylcholinesterase [10]): 11 nM
11 | c1ccc2c(c1)c[n+](Cc1ccc(C[n+]3cc4ccccc4c4ccccc43)cc1)c1ccccc21 | 0.18 | 0.71 | 57 | 0.23 | –
12 | c1ccc2c(c1)cc1ccccc1[n+]2CCCCCC[n+]1c2ccccc2cc2ccccc21 | 0.0021 | 0.0021 | 7.3 | 0.024 | –
13 | c1ccc(CC[n+]2cccc3c4ccccc4ccc32)cc1 | 1.8 | 18.5 | 920 | 4.9 | –
14 | C[n+]1cc2ccccc2c2ccccc21 | 5.6 | 25.5 | 1100 | 6.4 | –
15 | OCC[n+]1cccc2c3ccccc3ccc21 | 83 | 160 | 79000 | 210 | –
16 | CC(=O)OCC[n+]1ccccc1 | 320 | – | 120000 | – | Ki (Acetylcholinesterase [9]): 21 nM; Ki (Butyrylcholinesterase [10]): 11 nM; Ki (Acetylcholinesterase [5]): 320 µM; Ki (Butyrylcholinesterase [7]): 120 µM
17 | C[N+](C)(CCCCCC[N+](C)(C)C1c2ccccc2-c2ccccc21)C1c2ccccc2-c2ccccc21 [HEXAFLUORENIUM BROMIDE] | 1.3 | 1.3 | 340 | 0.89 | –
18 | c1ccc2c(c1)c[n+](CCCCCC[n+]1cc3ccccc3c3ccccc31)c1ccccc21 | 0.0066 | 0.0066 | 27 | 0.091 | –
19 | C[n+]1cccc2c3ccccc3ccc21 | 8.9 | 25.4 | 5400 | 34 | –
20 | c1cc[n+](CCCCCC[n+]2ccccc2)cc1 | – | – | – | – | Ki (Acetylcholinesterase [11]): 16 mM; Ki (Butyrylcholinesterase [7]): 120 µM; Ki (Butyrylcholinesterase [8]): 620 µM
21 | OCC[n+]1c2ccccc2cc2ccccc21 | 2.9 | 9.6 | 1300 | 7.2 | –
22 | CC(=O)OCC[n+]1cccc2c3ccccc3ccc21 | – | – | – | – | Ki (Acetylcholinesterase [9]): 950 nM; Ki (Butyrylcholinesterase [10]): 820 nM
23 | CC(=O)OCC[n+]1cc2ccccc2c2ccccc21 | – | – | – | – | Ki (Acetylcholinesterase [9]): 380 nM; Ki (Butyrylcholinesterase [10]): 120 nM
24 | CCC[n+]1cc2ccccc2c2ccccc21 | 3.2 | 13.6 | 1300 | 7.5 | –
25 | OCC[n+]1cccc2ccc3ccccc3c21 | 150 | 360 | 110000 | 410 | –
26 | CC(C)[n+]1cc2ccccc2c2ccccc21 | 22 | 97 | 1500 | 4.8 | –
27 | c1ccc(C[n+]2cc3ccccc3c3ccccc32)cc1 | 0.25 | 0.95 | 61 | 0.26 | –
